In the library only some 5.9% were active in any assay of this set; here they are far more common.
GASC1 inh – KDM4C (human) demethylase inhibition | actives 0.15% (n = 96,000) | GST-KDM4C 2-372, H3K9me3 peptide, LANCE TR-FRET | Q9H3R0 | inhibition, % at 12.5 µM | AID 720574;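 active = mean replicate inhibition above about 25%, with at least 55% of replicates also reaching it, limit read from the data, passing the limit was not always enough; inconclusive = only one of those two conditions met; inactive = neither condition met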
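Compound: one test concentration per compound; Material: GST-GASC-1 enzyme fragment 2-372; Amount: GASC-1 enzyme at 10 nM final in reaction; Also added: H3K9me3 peptide substrate, Fe(II), 2-oxoglutarate; Technique: LANCE TR-FRET; Times: 30 min demethylation and 1 h detection at room temperature.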
T cruzi growth-1 – T. cruzi proliferation inhibition; AID 624255; T. cruzi beta-gal in NIH3T3, GalScreen luminescence, 90 h; inhibition, % at 8.34 µM; actives 5.9% (n = 77,000);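 active = mean inhibition above about 93%, with at least 55% of replicates each passing it, limit read from the data, passing the limit was not always enough; inconclusive = only one of those two conditions holds; inactive = neither condition holds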
IDH1 mut inh – blocks human IDH1 R132H reductase activity; inhibition, % at 10 µM; O75874; actives 0.18% (n = 70,000); AID 624101; diaphorase/resazurin fluorescence, 60 min; in the data active = inhibition above about 34%; inconclusive = no clear call, values can overlap the other calls; inactive = below about 11%;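 note: 0% = DMSO and 100% = no enzyme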
Target sequence (O75874 whole entry R132H): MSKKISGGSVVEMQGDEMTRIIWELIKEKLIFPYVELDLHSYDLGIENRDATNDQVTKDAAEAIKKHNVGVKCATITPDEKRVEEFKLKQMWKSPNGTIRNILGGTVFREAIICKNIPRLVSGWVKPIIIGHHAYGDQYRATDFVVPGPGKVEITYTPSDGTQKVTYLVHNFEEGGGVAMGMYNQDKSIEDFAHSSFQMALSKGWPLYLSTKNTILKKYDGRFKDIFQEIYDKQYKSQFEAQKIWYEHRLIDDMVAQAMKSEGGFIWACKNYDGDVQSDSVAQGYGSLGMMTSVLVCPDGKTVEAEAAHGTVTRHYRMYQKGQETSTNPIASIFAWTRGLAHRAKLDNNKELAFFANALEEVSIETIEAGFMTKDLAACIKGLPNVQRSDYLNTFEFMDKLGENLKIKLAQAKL
Pf Dd2 inh – inhibitors of Plasmodium falciparum Dd2 growth; activity change, % at 10 µM; P. falciparum Dd2 growth, SYBR Green, 72 h; active compounds read low; actives 2.3% (n = 94,000); in the data active = activity change below about -80%; inconclusive = no clear call, values can overlap the other calls
T cruzi growth-2 – Trypanosoma cruzi proliferation inhibition | shares compounds with T cruzi growth-1 | T. cruzi beta-gal in NIH3T3, GalScreen luminescence, 90 h | inhibition, % at 8.35 µM | actives 72% (n = 5,600);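 active = mean replicate inhibition above about 95% and at least 55% of replicates individually reaching it, limit read from the data; inconclusive = only one of the two criteria is met; inactive = neither criterion is met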
T cruzi growth-3 – Trypanosoma cruzi proliferation inhibition; shares compounds with T cruzi growth-1; T. cruzi beta-gal in NIH3T3, GalScreen luminescence, 90 h; inhibition, % at 2.09 µM; actives 21% (n = 5,600); AID 651740;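 active = mean inhibition above about 95%, with at least 55% of replicates also reaching it, limit read from the data; inconclusive = meets just one of the two conditions; inactive = meets neither condition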;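 note: plate controls were neutral control median for no effect and positive control median for full effect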
3T3 cytotox – cytotoxicity in mouse NIH/3T3 fibroblasts; actives 14% (n = 5,600); shares compounds with T cruzi growth-1; NIH/3T3 viability, CellTiter-Glo ATP luminescence, 90 h; cytotoxicity (signal decrease), % at 8.35 µM;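 active = mean signal decrease across replicates above about 35% based on untreated-well scatter, with enough replicates individually passing, limit read from the data; inconclusive = no rule stated though some were filed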;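 note: 0% = median of neutral control wells and 100% = median of positive control wells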
3T3 cytotox 2 – cytotoxicity in mouse NIH/3T3 fibroblasts | AID 651744 | inhibition, % at 24.9 µM | shares compounds with T cruzi growth-1 | actives 56% (n = 5,600) | NIH/3T3 viability, CellTiter-Glo ATP luminescence, 90 h;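 active = mean loss of cell viability signal at or above a set limit, and enough replicates individually reaching it; inconclusive = meets only the mean limit or only the replicate share; inactive = meets neither condition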;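 note: 0% = median of neutral control wells and 100% = median of positive control wells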
The depositor's hits bear a star; ? = inconclusive; nt = not tested or not shown.

SMILES	GASC1 inh	T cruzi growth-1	IDH1 mut inh	Pf Dd2 inh	T cruzi growth-2	T cruzi growth-3	3T3 cytotox	3T3 cytotox 2
C[C@@H]1CCCCO[C@@H](CN(C)C(=O)Nc2ccc3c(c2)OCO3)[C@H](C)CN([C@H](C)CO)C(=O)c2cc(NC(=O)Nc3ccc(C(F)(F)F)cc3)ccc2O1	0	87	0	-43	nt	nt	nt	nt
N#C[C@H]1[C@@H](c2ccc(C#CC3CCCCC3)cc2)[C@H](CO)N1C(=O)Cc1ccccn1	-1	100*	nt	-34	101*	104*	-33	81*
COc1ccc(S(=O)(=O)N(C)C[C@H]2OCCCC[C@@H](C)Oc3ccc(NS(=O)(=O)c4cccs4)cc3C(=O)N([C@H](C)CO)C[C@H]2C)cc1	-3	110*	nt	-72	113*	29	1	-20
Cc1cc(C)c(NC(=O)CN(c2cccc(Cl)c2C)S(C)(=O)=O)c(C)c1	nt	nt	1	nt	nt	nt	nt	nt
Cc1cc(NC(=O)c2cc3nc(-c4cccs4)cc(C(F)(F)Cl)n3n2)n(-c2ccccc2)n1	nt	nt	0	nt	nt	nt	nt	nt
O=C(C[C@@H]1CC[C@@H]2[C@H](COC[C@H](O)CN2Cc2ccc(Oc3ccccc3)cc2)O1)Nc1nccs1	-2	133*	nt	-2	100*	0	-25	11
C[C@H]1CN([C@@H](C)CO)C(=O)c2cccc(NC(=O)NC3CCCCC3)c2O[C@H]1CN(C)Cc1ccc(-c2ccccc2)cc1	2	74	nt	9	nt	nt	nt	nt
O=S(=O)(Cc1ccccc1)N1CCCCN2[C@H](C1)[C@H](c1ccc(-c3ccc(F)cc3)cc1)[C@@H]2CO	0	110*	nt	7	101*	41	14	105*
C[C@@H]1CCCCO[C@@H](CN(C)Cc2ccccc2)[C@@H](C)CN([C@H](C)CO)C(=O)c2cc(NC(=O)Nc3ccc(F)cc3)ccc2O1	0	101*	nt	28	107*	56	12	14
C[C@@H]1CN([C@@H](C)CO)S(=O)(=O)c2ccc(C#CC3CC3)cc2O[C@H]1CN(C)C(=O)c1ccccc1	-1	?	0	-67	?	53	29	48*
C[C@H]1CN([C@@H](C)CO)C(=O)c2cccc(NS(=O)(=O)c3ccc(Cl)cc3)c2O[C@H]1CN(C)Cc1ccc(C(=O)Nc2ccccc2N)cc1	-1	104*	0	-89*	90	81	6	39*
COc1ccc(C#Cc2ccc3c(c2)O[C@H](CN(C)C(=O)NC2CCCCC2)[C@H](C)CN([C@@H](C)CO)S3(=O)=O)cc1	-3	?	0	-6	102*	86	-36	-30
O=C(C[C@@H]1CC[C@@H](NC(=O)Nc2ccccc2)[C@H](CO)O1)NCc1ccccn1	0	108*	0	10	-12	-4	-9	3
CN(C)c1ccc2c(c1)[C@@H]1C[C@H](CC(=O)NCc3ccc(Oc4ccccc4)cc3)O[C@H](CO)[C@@H]1O2	1	122*	-1	-54	43	12	-1	?
C[C@@H]1CCCCO[C@@H](CN(C)C(=O)C2CCCCC2)[C@H](C)CN([C@H](C)CO)C(=O)c2cc(NS(=O)(=O)c3ccc(Cl)cc3)ccc2O1	0	?	-1	-14	110*	88	-2	100*
O=C(Nc1ccc(I)cc1C(=O)NCc1cccnc1)c1ccccc1Cl	nt	nt	1	nt	nt	nt	nt	nt
C[C@H]1CN([C@@H](C)CO)C(=O)Cc2cc(N(C)C)ccc2O[C@H]1CN(C)Cc1ccc(Oc2ccccc2)cc1	-2	?	0	-10	106*	114*	19	106*
CC(=O)N(C)C[C@@H]1Oc2cc(C#Cc3ccccn3)ccc2S(=O)(=O)N([C@@H](C)CO)C[C@H]1C	4	102*	-5	16	91	81	-8	19
CN(C)C(=O)c1cccc(-c2ccc([C@H]3[C@@H](CO)N4CCCCN(C(=O)C5CCC5)C[C@H]34)cc2)c1	-1	?	nt	1	107*	90	13	15
COc1ccc(NC(=O)CC2NCCNC2=O)cc1 (stereo not given)	nt	nt	0	nt	nt	nt	nt	nt
COc1cccc(-c2ccc([C@@H]3[C@@H](C#N)N(C(=O)Cc4ccncc4)[C@@H]3CO)cc2)c1	-7	75	nt	-46	nt	nt	nt	nt
O=C(NC[C@@H]1N[C@@H](CO)[C@@H]1c1ccc(-c2ccccc2F)cc1)c1ccccn1	-3	102*	nt	-17	45	13	-10	-7
COc1ccc(C#Cc2ccc([C@@H]3[C@H]4CN(C(=O)Nc5ccccc5)CCCCN4[C@H]3CO)cc2)cc1	-1	106*	nt	-70	92	94	94*	106*
C[C@H]1CCCCO[C@H](CN(C)Cc2ccc3c(c2)OCO3)[C@@H](C)CN([C@@H](C)CO)C(=O)c2cc(NS(=O)(=O)c3ccc(F)cc3)ccc2O1	1	58	1	-39	nt	nt	nt	nt
C[C@@H]1CN([C@@H](C)CO)C(=O)c2cc(NC(=O)NC3CCCCC3)ccc2O[C@@H](C)CCCCO[C@@H]1CN(C)C(=O)Nc1ccccc1	1	14	nt	-54	nt	nt	nt	nt
CCc1c(C)nc(SCC(=O)Nc2ccc(Cl)cc2)[nH]c1=O	nt	nt	0	nt	nt	nt	nt	nt
C[C@H](CO)N1C[C@H](C)[C@H](CN(C)S(=O)(=O)c2cccs2)Oc2ncc(-c3cccc(C(F)(F)F)c3)cc2C1=O	0	106*	10	-1	103*	45	30	27*
C[C@@H]1CN([C@@H](C)CO)C(=O)c2cc(NS(=O)(=O)c3ccc(Cl)cc3)ccc2O[C@@H](C)CCCCO[C@H]1CN(C)S(=O)(=O)c1ccccc1	-1	120*	-1	-22	108*	53	11	4
CCn1ncc(C2=NOC(C(=O)Nc3ccc(Cl)c(Cl)c3)C2)c1C (stereo not given)	nt	nt	0	nt	nt	nt	nt	nt
